Results from ChEMBL document CHEMBL4715736, “Identification of anticancer agents based on the thieno[2,3-b]pyridine and 1H-pyrazole molecular scaffolds” (2016).

What was measured:
Type in all cases: functional
A549 = experiment: Growth inhibition of human A549/ATCC cells assessed as cell growth at 1 uM incubated for 48 hrs by sulforhodamine B assay relative to control; conditions: read-out: Activity
In short: (§1)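 NCI Developmental Therapeutics Program NCI60 panel. Compounds that were active in the 10 µM one-dose screen went on to dose–response testing. Growth at each concentration is expressed relative to untreated control (100%). GI50 (concentration giving 50% of maximal inhibition of proliferation) and TGI (concentration giving total growth inhibition) were derived from the curves.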

M14 = experiment: Growth inhibition of human M14 cells assessed as cell growth at 0.01 uM incubated for 48 hrs by sulforhodamine B assay relative to control; conditions: read-out: Activity
U-251 = experiment: Growth inhibition of human U-251 cells assessed as cell growth at 0.01 uM incubated for 48 hrs by sulforhodamine B assay relative to control; conditions: read-out: Activity
SK-MEL-2 [1] = experiment: Growth inhibition of human SK-MEL-2 cells assessed as cell growth at 100 uM incubated for 48 hrs by sulforhodamine B assay relative to control; conditions: read-out: Activity
SK-MEL-2 [2] = experiment: Growth inhibition of human SK-MEL-2 cells incubated for 48 hrs by sulforhodamine B assay
In short: (§2)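 NCI DTP 60-line human tumour panel. Dose-response curves were run only for ligands active in the initial 10 µM screen. GI50 (concentration giving 50% of maximal inhibition of proliferation) and TGI (concentration giving total growth inhibition) were derived from these curves.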

OVCAR-5 = experiment: Growth inhibition of human OVCAR-5 cells incubated for 48 hrs by sulforhodamine B assay; conditions: for CC50: read-out: LC50 (the source's name); in short: as §2
LOX IMVI [3] = experiment: Growth inhibition of human LOX IMVI cells assessed as cell growth at 100 uM incubated for 48 hrs by sulforhodamine B assay relative to control; conditions: read-out: Activity
NCI-H23 = experiment: Growth inhibition of human NCI-H23 cells assessed as cell growth at 100 uM incubated for 48 hrs by sulforhodamine B assay relative to control; conditions: read-out: Activity
SK-MEL-28 [4] = experiment: Growth inhibition of human SK-MEL-28 cells assessed as cell growth at 1 uM incubated for 48 hrs by sulforhodamine B assay relative to control; conditions: read-out: Activity
SK-MEL-28 [5] = experiment: Growth inhibition of human SK-MEL-28 cells incubated for 48 hrs by sulforhodamine B assay; in short: as §2
HCT-15 [6] = experiment: Growth inhibition of human HCT-15 cells assessed as cell growth at 0.01 uM incubated for 48 hrs by sulforhodamine B assay relative to control; conditions: read-out: Activity
786-0 = experiment: Growth inhibition of human 786-0 cells assessed as cell growth at 0.1 uM incubated for 48 hrs by sulforhodamine B assay relative to control; conditions: read-out: Activity; in short: as §1
SF-268 = experiment: Growth inhibition of human SF-268 cells assessed as cell growth at 100 uM incubated for 48 hrs by sulforhodamine B assay relative to control; conditions: read-out: Activity
NCI-H322M = experiment: Growth inhibition of human NCI-H322M cells assessed as cell growth at 0.1 uM incubated for 48 hrs by sulforhodamine B assay relative to control; conditions: read-out: Activity
LOX IMVI [7] = experiment: Growth inhibition of human LOX IMVI cells incubated for 48 hrs by sulforhodamine B assay
In short: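 NCI60 panel at the NCI Developmental Therapeutics Program. Only compounds active in the 10 µM screen went to dose-response testing. GI50, the concentration giving 50% of maximal inhibition of proliferation, and TGI, the concentration giving total growth inhibition, were derived from the dose-response curves.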

HCT-15 [8] = experiment: Growth inhibition of human HCT-15 cells assessed as cell growth at 100 uM incubated for 48 hrs by sulforhodamine B assay relative to control; conditions: read-out: Activity
LOX IMVI [9] = experiment: Growth inhibition of human LOX IMVI cells assessed as cell growth at 0.01 uM incubated for 48 hrs by sulforhodamine B assay relative to control; conditions: read-out: Activity
SK-OV-3 = experiment: Growth inhibition of human SK-OV-3 cells assessed as cell growth at 1 uM incubated for 48 hrs by sulforhodamine B assay relative to control; conditions: read-out: Activity
KM12 [10] = experiment: Growth inhibition of human KM12 cells assessed as cell growth at 0.1 uM incubated for 48 hrs by sulforhodamine B assay relative to control; conditions: read-out: Activity
HOP-92 = experiment: Growth inhibition of human HOP-92 cells assessed as cell growth at 100 uM incubated for 48 hrs by sulforhodamine B assay relative to control; conditions: read-out: Activity
DU-145 = experiment: Growth inhibition of human DU-145 cells assessed as cell growth at 0.1 uM incubated for 48 hrs by sulforhodamine B assay relative to control; conditions: read-out: Activity; in short: as §1
OVCAR-3 = experiment: Growth inhibition of human OVCAR-3 cells assessed as cell growth at 1 uM incubated for 48 hrs by sulforhodamine B assay relative to control; conditions: read-out: Activity
MDA-MB-231 = experiment: Growth inhibition of human MDA-MB-231 cells assessed as cell growth at 1 uM incubated for 48 hrs by sulforhodamine B assay relative to control; conditions: read-out: Activity
HCC 2998 = experiment: Growth inhibition of human HCC 2998 cells assessed as cell growth at 0.01 uM incubated for 48 hrs by sulforhodamine B assay relative to control; conditions: read-out: Activity; in short: as §1
OVCAR-8 = experiment: Growth inhibition of human OVCAR-8 cells assessed as cell growth at 1 uM incubated for 48 hrs by sulforhodamine B assay relative to control; conditions: read-out: Activity
TK-10 = experiment: Growth inhibition of human TK-10 cells assessed as cell growth at 0.1 uM incubated for 48 hrs by sulforhodamine B assay relative to control; conditions: read-out: Activity
MDA-MB-468 = experiment: Growth inhibition of human MDA-MB-468 cells assessed as cell growth at 1 uM incubated for 48 hrs by sulforhodamine B assay relative to control; conditions: read-out: Activity
SK-MEL-5 = experiment: Growth inhibition of human SK-MEL-5 cells incubated for 48 hrs by sulforhodamine B assay; in short: as §2
SW-620 = experiment: Growth inhibition of human SW-620 cells assessed as cell growth at 100 uM incubated for 48 hrs by sulforhodamine B assay relative to control; conditions: read-out: Activity
HCT-116 = experiment: Growth inhibition of human HCT-116 cells assessed as cell growth at 1 uM incubated for 48 hrs by sulforhodamine B assay relative to control; conditions: read-out: Activity
SF-539 = experiment: Growth inhibition of human SF-539 cells assessed as cell growth at 0.1 uM incubated for 48 hrs by sulforhodamine B assay relative to control; conditions: read-out: Activity
OVCAR-4 = experiment: Growth inhibition of human OVCAR-4 cells assessed as cell growth at 0.1 uM incubated for 48 hrs by sulforhodamine B assay relative to control; conditions: read-out: Activity
SR = experiment: Growth inhibition of human SR cells assessed as cell growth at 1 uM incubated for 48 hrs by sulforhodamine B assay relative to control; conditions: read-out: Activity
KM12 [11] = experiment: Growth inhibition of human KM12 cells assessed as cell growth at 1 uM incubated for 48 hrs by sulforhodamine B assay relative to control; conditions: read-out: Activity
CAKI-1 = experiment: Growth inhibition of human CAKI-1 cells assessed as cell growth at 0.1 uM incubated for 48 hrs by sulforhodamine B assay relative to control; conditions: read-out: Activity; in short: as §1

Compound `Cc1cc(C)c(NC(=O)c2sc3nc4c(cc3c2N)CN(Cc2ccccc2)CC4)c(C)c1` has a growth at 1 µM (A549) of 90%, a growth at 0.01 µM (M14) of 91% and a growth at 0.01 µM (U-251) of 99%. For the same compound, the growth at 100 µM (SK-MEL-2 [1]) was 6%, the GI50 (SK-MEL-2 [2]) was 5.59 µM and the LC50 (SK-MEL-2 [2]) was greater than 100 µM. For the same compound, the TGI (SK-MEL-2 [2]) was greater than 100 µM, the GI50 (OVCAR-5) was 12.5 µM and the TGI (OVCAR-5) was greater than 100 µM. For the same compound, the CC50 (OVCAR-5) was greater than 100 µM, the growth at 100 µM (LOX IMVI [3]) was -83% and the growth at 100 µM (NCI-H23) was 13%. It also gave a growth at 1 µM (SK-MEL-28 [4]) of 70%, a GI50 (SK-MEL-28 [5]) of 6.97 µM and an LC50 (SK-MEL-28 [5]) greater than 100 µM. It also gave a TGI (SK-MEL-28 [5]) of 40.4 µM, a growth at 0.01 µM (HCT-15 [6]) of 93% and a growth at 0.1 µM (786-0) of 92%. For the same compound, the growth at 100 µM (SF-268) was -10%, the growth at 0.1 µM (NCI-H322M) was 97% and the GI50 (LOX IMVI [7]) was 5.01 µM. For the same compound, the LC50 (LOX IMVI [7]) was 50.9 µM, the TGI (LOX IMVI [7]) was 18.1 µM and the growth at 100 µM (HCT-15 [8]) was 4%. The growth at 0.01 µM (LOX IMVI [9]) was 99%, the growth at 1 µM (SK-OV-3) was 88% and the growth at 0.1 µM (KM12 [10]) was 103%. For the same compound, the growth at 100 µM (HOP-92) was -7%, the growth at 0.1 µM (DU-145) was 101% and the growth at 1 µM (OVCAR-3) was 76%. It also gave a growth at 1 µM (MDA-MB-231) of 89%, a growth at 0.01 µM (HCC 2998) of 105% and a growth at 1 µM (OVCAR-8) of 91%. For the same compound, the growth at 0.1 µM (TK-10) was 104%, the growth at 1 µM (MDA-MB-468) was 63% and the GI50 (SK-MEL-5) was 1.47 µM. The LC50 (SK-MEL-5) was greater than 100 µM, the TGI (SK-MEL-5) was 11.5 µM and the growth at 100 µM (SW-620) was -43%. For the same compound, the growth at 1 µM (HCT-116) was 79%, the growth at 0.1 µM (SF-539) was 96% and the growth at 0.1 µM (OVCAR-4) was 94%. It also gave a growth at 1 µM (SR) of 68%, a growth at 1 µM (KM12 [11]) of 87% and a growth at 0.1 µM (CAKI-1) of 90%.
`Nc1c(C(=O)Nc2ccccc2)sc2nc3c(cc12)CN(Cc1ccccc1)CC3` gave a growth at 1 µM (A549) of 88%, a growth at 0.01 µM (M14) of 98% and a growth at 0.01 µM (U-251) of 98%. For the same compound, the growth at 100 µM (SK-MEL-2 [1]) was 4%, the GI50 (SK-MEL-2 [2]) was 20.3 µM and the LC50 (SK-MEL-2 [2]) was greater than 100 µM. The TGI (SK-MEL-2 [2]) was greater than 100 µM, the GI50 (OVCAR-5) was greater than 100 µM and the TGI (OVCAR-5) was greater than 100 µM. The CC50 (OVCAR-5) was greater than 100 µM, the growth at 100 µM (LOX IMVI [3]) was 20% and the growth at 100 µM (NCI-H23) was 24%. For the same compound, the growth at 1 µM (SK-MEL-28 [4]) was 94%, the GI50 (SK-MEL-28 [5]) was 23.2 µM and the LC50 (SK-MEL-28 [5]) was greater than 100 µM. For the same compound, the TGI (SK-MEL-28 [5]) was greater than 100 µM, the growth at 0.01 µM (HCT-15 [6]) was 102% and the growth at 0.1 µM (786-0) was 90%. The growth at 100 µM (SF-268) was 9%, the growth at 0.1 µM (NCI-H322M) was 93% and the GI50 (LOX IMVI [7]) was 10.5 µM. For the same compound, the LC50 (LOX IMVI [7]) was greater than 100 µM, the TGI (LOX IMVI [7]) was greater than 100 µM and the growth at 100 µM (HCT-15 [8]) was 25%. For the same compound, the growth at 0.01 µM (LOX IMVI [9]) was 94%, the growth at 1 µM (SK-OV-3) was 96% and the growth at 0.1 µM (KM12 [10]) was 95%. For the same compound, the growth at 100 µM (HOP-92) was -30%, the growth at 0.1 µM (DU-145) was 107% and the growth at 1 µM (OVCAR-3) was 100%. The growth at 1 µM (MDA-MB-231) was 92%, the growth at 0.01 µM (HCC 2998) was 90% and the growth at 1 µM (OVCAR-8) was 98%. The growth at 0.1 µM (TK-10) was 96%, the growth at 1 µM (MDA-MB-468) was 87% and the GI50 (SK-MEL-5) was 9.58 µM. For the same compound, the LC50 (SK-MEL-5) was greater than 100 µM, the TGI (SK-MEL-5) was greater than 100 µM and the growth at 100 µM (SW-620) was 23%. It also gave a growth at 1 µM (HCT-116) of 86%, a growth at 0.1 µM (SF-539) of 90% and a growth at 0.1 µM (OVCAR-4) of 91%. It also gave a growth at 1 µM (SR) of 82%, a growth at 1 µM (KM12 [11]) of 88% and a growth at 0.1 µM (CAKI-1) of 86%.
